Bioassay records as filed in PubChem BioAssay.
SIAE inh: human SIAE inhibitors, primary screen, biochemical, fluorescence polarization, FP-Rh probe, 1536-well HTS; Sialate O-acetylesterase (Homo sapiens), Q9HAT2; SIAE FP-Rh probe binding; inhibition, % at 9.66 µM; actives 0.69% (n = 370,000);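 active means inhibition above a cutoff: mean of compounds within the control limits plus 3 SD of those, cut at about 17% in these data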
TCR-CD3 inh: inhibitors of human TCR-CD3 interaction, primary screen, biochemical, fluorescence, TAMRA-labeled TCR probe | T-cell receptor (TCR) | inhibition, % at 9.4 µM | actives 0.37% (n = 360,000); in the data active means inhibition above about 19%;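 further: recombinant mutant TCR 2C K166C tagged with TAMRA read by polarization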
HTRA1 inh: HTRA1 serine protease inhibitors, primary screen, biochemical, fluorescence polarization, HTS | actives 0.5% (n = 340,000) | inhibition, % at 5.96 µM | recombinant HTRA1, FP-rhodamine activity-based probe | Q92743; in the data active means inhibition above about 36%
mABHD4 FP: ABHD4 inhibitors, primary screen, biochemical, fluorescence polarization, mouse. actives 0.54% (n = 370,000). (Lyso)-N-acylphosphatidylethanolamine lipase (Mus musculus), Q8VD66. purified mABHD4, FP-Rh probe fluorescence polarization. inhibition, % at 8.92 µM. AID 720543, 2013;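 active means inhibition exceeding the mean over every tested compound plus 3 SD, cut at about 30% in these data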
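Test system: mABHD4 protein; Read-out basis: % inhibition; Incubation: 45 min + 60 min at 25 °C; Repeats: single replicate; Technique: fluorescence polarization with parallel and perpendicular emission, 525/598 nm; Compound: 8.92 µM, single dose; Benchmarks: full inhibition S159A mutant plus DMSO, zero as sample-well median.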
DAGLB inhibitor: DAGLB lipase inhibitors, primary screen, biochemical, fluorescence, HTS; inhibition, % at 5.17 µM; actives 0.059% (n = 340,000); AID 504411, 2011; HEK293T DAGLB membrane lysate, EnzChek fluorogenic substrate; in the data active means inhibition above about 34%
Target sequence (Q8NCG7 whole entry, looked up): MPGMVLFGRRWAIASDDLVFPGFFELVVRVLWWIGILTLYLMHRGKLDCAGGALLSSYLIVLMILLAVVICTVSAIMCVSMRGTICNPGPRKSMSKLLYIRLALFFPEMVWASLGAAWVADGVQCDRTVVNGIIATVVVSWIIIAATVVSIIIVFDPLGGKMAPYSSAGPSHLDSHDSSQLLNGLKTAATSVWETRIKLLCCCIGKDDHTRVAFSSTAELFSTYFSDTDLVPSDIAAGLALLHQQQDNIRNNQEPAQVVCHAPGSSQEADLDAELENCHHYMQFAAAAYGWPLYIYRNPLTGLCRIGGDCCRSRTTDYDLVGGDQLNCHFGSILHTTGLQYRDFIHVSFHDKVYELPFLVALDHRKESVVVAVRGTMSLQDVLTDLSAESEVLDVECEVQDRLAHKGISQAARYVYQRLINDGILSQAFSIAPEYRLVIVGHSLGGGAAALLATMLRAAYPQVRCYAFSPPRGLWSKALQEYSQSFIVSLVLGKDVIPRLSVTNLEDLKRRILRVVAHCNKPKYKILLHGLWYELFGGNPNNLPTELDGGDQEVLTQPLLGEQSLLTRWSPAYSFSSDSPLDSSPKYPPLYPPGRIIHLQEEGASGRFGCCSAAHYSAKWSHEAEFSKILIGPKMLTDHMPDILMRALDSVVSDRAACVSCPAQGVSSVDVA
ABHD4 confirm: ABHD4 inhibitors, retest, confirmation, biochemical, fluorescence polarization, mouse. inhibition, % at 8.92 µM. purified mABHD4, FP-Rh probe fluorescence polarization. actives 55% (n = 1,800). shares compounds with mABHD4 FP;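 active means mean inhibition across replicates above the hit cutoff set in the primary screen, cut at about 30% in these data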
A number is an active result; – = inactive; · = not tested or not shown. Hits are enriched below; roughly 1.5% of the tested compounds scored in any of these assays.

SMILES | SIAE inh | TCR-CD3 inh | HTRA1 inh | mABHD4 FP | DAGLB inhibitor | ABHD4 confirm
O=C1/C(=C2\C(=O)N(Cc3ccc(F)cc3)c3ccccc32)SC(=S)N1CCS(=O)(=O)O | – | – | – | 75.8 | – | 100.4
O=C(Nc1ccc2cn[nH]c2c1)c1c(Cl)cccc1Cl | – | – | – | – | – | ·
Cc1ccc2c(c1)c(N=Nc1cccc(C(=O)O)c1)c(O)n2C | – | – | – | 30.7 | – | 45.0
CCCCNc1c(-c2ccc(-c3cccc(Cl)c3)cc2)nc2ccccn12 | – | – | – | 39.8 | – | 31.7
N=c1n(CCN2CCCCC2)c2ccccc2n1CC(=O)c1cccs1 | – | – | – | 42.8 | – | –
O=C(O)c1[nH]c2ccccc2c1C(c1ccccc1)c1c(C(=O)O)[nH]c2ccccc12 | – | – | – | 31.8 | – | 38.2
Cc1cc(C)c2c(c1)N[C@H](c1cccs1)[C@@H]1CCO[C@H]21 | – | – | – | – | – | ·
O=C(Nc1ccc(F)cc1)OCc1cn(Cc2cccc(C(F)(F)F)c2)nn1 | – | · | · | – | · | ·
COc1ccc(Br)cc1/C=N/NC(=O)c1ccc(COc2ccc3c(c2)CCC3)o1 | – | – | – | – | – | ·
COc1ccccc1NC(=O)Cc1csc(NC(=O)c2ccccc2)n1 | – | – | – | – | – | ·
COCCCn1c(SCc2nnc(-c3ccc(OC)c(OC)c3)o2)nc2ccccc2c1=O | – | – | – | – | – | ·
O=C1C(=C(O)c2ccccc2)C(=O)c2ccccc21 | – | – | – | – | – | ·
CCc1ccccc1N=Nc1c(N)[nH]n(-c2ccccc2)c1=O | – | · | · | 34.0 | · | 45.0
COC(=O)c1ccc(NC(=S)Nc2ccc(O)cc2)cc1 | – | – | – | – | – | ·
COc1ccc(C2c3sc(=O)[nH]c3SC3C4CCC(C4)C23)cc1OC (configuration not stated) | – | – | – | – | – | ·
COc1cc([N+](=O)[O-])cc(/C=N/NC(=O)C(C)Nc2cccc3ccccc23)c1O (configuration not stated) | – | – | – | 33.3 | – | 38.9
COc1ccc(COC[B-](F)(F)F)cc1 | – | – | – | 43.6 | – | –
Cc1cccc(NC2=C(NC(=O)c3ccccc3)C(=O)c3ccccc3C2=O)c1 | – | – | – | – | – | ·
Cc1ccccc1C(=O)N[C@@H](Cc1cccnc1)C(=O)N1CCC[C@H]1C(=O)NC1CCCC1 | – | – | · | – | · | ·
COc1cccc2c(=O)c3cccc(N)c3[nH]c12 | – | – | – | 58.1 | – | 65.6
Cc1cccc(C)c1NC(=O)CSCC(=O)c1ccc(O)c(O)c1 | – | – | – | 31.7 | – | –
COc1cccc2c(NCc3ccccc3)nc(-n3c(N)nc4ccccc43)nc12 | – | · | · | 37.1 | · | –
CCn1c(N)c(C(=O)NCC2CCCO2)sc1=S (configuration not stated) | – | – | – | – | – | ·
O=C(NNc1ccccn1)C(=O)NNS(=O)(=O)c1ccc(F)cc1 | – | – | – | 35.6 | – | 29.9
CCOC(=O)C1Nc2ccc(C(=O)O)cc2C2C=CCC12 (configuration not stated) | – | – | – | – | – | ·
SMILES | SIAE inh | TCR-CD3 inh | HTRA1 inh | mABHD4 FP | DAGLB inhibitor | ABHD4 confirm
O=C(O)c1cccc(NS(=O)(=O)c2ccc3c(c2)C(=O)c2ccccc2C3=O)c1 | – | – | – | 45.0 | – | 36.7
CC(C(=O)O)N1C(=O)/C(=C/C=C/c2ccco2)SC1=S (configuration not stated) | – | – | – | 37.1 | – | –
CCC[C@@H](CNC)NC[C@H](Cc1ccccc1)NCCCCc1ccccc1 | – | – | – | – | – | ·
c1ccc2c(-c3ccc(OCCN4CCCCC4)cc3)c(-c3ccsc3)sc2c1 | – | – | – | 39.7 | – | –
COc1cc(/C=N/NC(=O)C(Cc2c[nH]c3ccccc23)NC(=O)OCc2ccccc2)cc([N+](=O)[O-])c1O (configuration not stated) | 64.5 | – | – | 45.4 | – | 91.8
Cc1ccc(S(=O)(=O)N2CC3=C(c4ccccc4)CC4(C)C(=O)C(C)(C)CC4=C3C2)cc1 (configuration not stated) | – | – | · | – | · | ·
CCOC(=O)C1CCN(CC(O)COCc2ccccc2)CC1 (configuration not stated) | – | – | – | – | – | ·
CCCCN1Cc2c(nc3cc(-c4ccco4)[nH]n3c2=O)C1=O | – | – | – | 35.4 | – | –
O=C(O)CCCN1C(=O)/C(=C\c2ccco2)SC1=S | – | – | – | 30.9 | – | –
COc1ccc(Br)cc1/C=C(\C(=O)O)c1ccc(S(=O)(=O)N2CCCC2)s1 | – | – | – | 29.6 | – | –
CC[C@@H](C)[C@H](CNC)NC[C@@H](Cc1cccc2ccccc12)NCCc1cccc(C(F)(F)F)c1 | – | – | – | 49.5 | – | 50.8
C/C(=N\Nc1nc2ccccc2[nH]1)c1ccc(Cl)s1 | – | – | – | 30.7 | – | –
O=S1(=O)N[C@H](Cc2ccccc2)COc2cc(N3CCOCC3)ccc21 | – | – | · | – | · | ·
N#CC(c1c(Cl)cccc1N1CCCCC1)N1CCCCC1 (configuration not stated) | – | – | · | – | · | ·
Cc1ccc(/C=N/Nc2cc(C)nc(NCc3ccccc3)n2)cc1 | – | – | – | 33.6 | – | 59.8
COc1ccc(C2CC(=O)C(c3ccc(F)cc3)=CN2Cc2ccccc2)cc1 (configuration not stated) | – | – | · | – | · | ·
COCCCN1C(=O)[C@H](CC(=O)NCc2ccc(C)o2)[C@]2(C(=O)OC)CCCCC=C12 | – | · | · | – | · | ·
NC(=S)NN=Cc1cc(-c2cccc(N)c2)ccn1 | – | – | – | 43.8 | – | 57.5
Cc1cc(/C=C2\SC(=O)NC2=O)c(C)n1-c1ccc(N2CCOCC2)cc1 | – | – | – | – | – | ·
CC(=O)NC1CCCCN(Cc2ccc(Cl)cc2)C1=O (configuration not stated) | – | · | · | – | · | ·
O=S1(=O)c2ccc(N3CCC[C@@H]3CO)cc2O[C@@H]2CCN1C2 | – | · | · | – | · | ·
O=C(NCc1ccccc1)c1ccc2c(=O)[nH]c3c(C(=O)NCC4CCCO4)sc(=S)n3c2c1 (configuration not stated) | – | – | – | – | – | ·
O=C1C=C(Nc2ccccc2)c2ccccc2C1=O | – | – | – | – | – | ·
O=C(O)CN1C(=O)/C(=C2\C(=O)N(Cc3ccccc3Cl)c3ccccc32)SC1=S | – | – | – | – | – | ·
N=C(N)SCc1cn(-c2ccccc2)nc1-c1ccc(Br)cc1 | – | – | – | 36.0 | – | 60.4
Nc1ccc2ccc(N)cc2c1 | – | – | · | 34.9 | · | –
